A short description of data set [1]: Half life in CD1 mouse at 1.45 mg/kg, iv as bolus dose by LC-MS/MS method. Format: ADME, organism-based. Conditions: in vivo. In a few lines: (§1)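 Specific pathogen-free female CD1 (Hsd:ICR) mice, 8 to 10 weeks old. Each compound was given as an intravenous dose and an oral dose at the levels listed. Parameters reported: Vd, clearance, t1/2, Cmax, Tmax, AUC0-t, AUC∞ and %F.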

For the next data set, the system named is Plasmodium falciparum. The data set is described as follows: Antimalarial activity against Plasmodium falciparum 3D7A infected in human RBC after 48 hrs by [3H]-hypoxanthine incorporation assay. Format: functional.
A short description of data set [2]: AUC (0 to t) in CD1 mouse at 8.7 mg/kg administered via oral gavage by LC-MS/MS method. Format: ADME, organism-based. The note with it: in vivo. The gist of the method:
as §1

The nature of data set [3]: Tmax in CD1 mouse at 8.7 mg/kg administered via oral gavage by LC-MS/MS method. Type of data set: ADME, organism-based. The note with it: in vivo. In a few lines: (§2)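 Specific pathogen-free female CD1 (Hsd:ICR) mice, 8–10 weeks old, housed in the institutional animal facility. Each compound was given intravenously at a low dose and orally at a higher dose. Vd, clearance, t1/2, Cmax, Tmax, AUC0-t, AUC∞ and %F were derived from plasma exposure after each route.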

A short description of data set [4]: Volume of distribution in CD1 mouse at 1.45 mg/kg, iv as bolus dose by LC-MS/MS method. Type of data set: ADME, organism-based. The note with it: in vivo. In a few lines:
as §2

The nature of data set [5]: Clearance in CD1 mouse at 1.45 mg/kg, iv as bolus dose by LC-MS/MS method. Type of data set: ADME, organism-based. Conditions: in vivo. The gist of the method: as §1
Another data set relates to Plasmodium yoelii. Nature of the data set: Schizontocidal activity against Plasmodium yoelii infected in CD1 mouse administered via oral gavage as qd for 4 days starting 1 hr post infection by YOYO-1 dye-based flow cytometric method. Type of data set: functional. In a few lines: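 Blood schizontocidal activity was tested in a modified 4-day suppressive test in mice infected with P. yoelii. Four oral doses were given by gavage over four days.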
For orientation: A flow cytometer gives signals particle by particle.

A short description of data set [6]: Cmax in CD1 mouse at 8.7 mg/kg administered via oral gavage by LC-MS/MS method. Format: ADME, organism-based. More on the design: dose 8.7 mg/kg, route oral. Conditions: in vivo. The gist of the method:
as §1

A further data set has as its target serum albumin (Homo sapiens, UniProt P02768). Nature of the data set: Binding affinity to human serum albumin by HPLC method. Type of data set: ADME. Conditions: read-out: PB (converted).
Data set [7] in a line: Oral bioavailability in CD1 mouse at 8.7 mg/kg administered via gavage by LC-MS/MS method. Type of data set: ADME, organism-based. Conditions: in vivo. In a few lines:
as §2

Data set [8] in a line: AUC (infinity) in CD1 mouse at 8.7 mg/kg administered via oral gavage by LC-MS/MS method. Type of data set: ADME, organism-based. More on the design: dose 8.7 mg/kg, route oral, time infinity. The note with it: in vivo. In a few lines: as §1
The nature of data set [9]: Half life in CD1 mouse at […], iv as bolus dose by LC-MS/MS method. Format: ADME, organism-based. The note with it: in vivo.
Data set [10] is described as follows: Equilibrium solubility of compound in FeSSIF after 24 hrs by LC-MS method. Type of data set: physicochemical.
Data set [11] in a line: Cmax in CD1 mouse at 11.512 mg/kg administered via oral gavage by LC-MS/MS method. Type of data set: ADME, organism-based. Details: dose 11.512 mg/kg, route oral. Conditions: in vivo, 11.51 mg/kg. The gist of the method: as §1
Data set [12] can be described thus: AUC (infinity) in CD1 mouse at 11.512 mg/kg administered via oral gavage by LC-MS/MS method. Format: ADME, organism-based. Details: dose 11.512 mg/kg, time infinity, route oral. The note with it: in vivo, 11.51 mg/kg. The gist of the method:
as §1

Data set [13] in a line: Equilibrium solubility of compound in FaSSIF after 24 hrs by LC-MS method. Type of data set: physicochemical.
A short description of data set [14]: Oral bioavailability in CD1 mouse at 11.512 mg/kg administered via gavage by LC-MS/MS method. Type of data set: ADME, organism-based. The note with it: in vivo. In a few lines:
as §1

Data set [15] is described as follows: AUC (0 to t) in CD1 mouse at 11.512 mg/kg administered via oral gavage by LC-MS/MS method. Format: ADME, organism-based. The note with it: in vivo. In a few lines: as §1
Data set [16] is described as follows: Volume of distribution in CD1 mouse at […], iv as bolus dose by LC-MS/MS method. Type of data set: ADME, organism-based. Conditions: in vivo.
Data set [17] can be described thus: Clearance in CD1 mouse at […], iv as bolus dose by LC-MS/MS method. Type of data set: ADME, organism-based. Conditions: in vivo.
Data set [18] can be described thus: Tmax in CD1 mouse at 11.512 mg/kg administered via oral gavage by LC-MS/MS method. Type of data set: ADME, organism-based. Conditions: in vivo. The gist of the method: as §2
A short description of data set [19]: Half life in CD1 mouse at 0.211 mg/kg, iv as bolus dose by LC-MS/MS method. Format: ADME, organism-based. Conditions: in vivo. The gist of the method: as §1
Data set [20] is described as follows: Clearance in CD1 mouse at 0.211 mg/kg, iv as bolus dose by LC-MS/MS method. Type of data set: ADME, organism-based. The note with it: in vivo. In a few lines: as §1
The nature of data set [21]: Volume of distribution in CD1 mouse at 0.211 mg/kg, iv as bolus dose by LC-MS/MS method. The note with it: in vivo. Format: ADME, organism-based. The gist of the method: as §2
The nature of data set [22]: AUC (infinity) in CD1 mouse at 8.366 mg/kg administered via oral gavage by LC-MS/MS method. Type of data set: ADME, organism-based. Details: dose 8.366 mg/kg, route oral, time infinity. Conditions: in vivo. In a few lines: as §1
The nature of data set [23]: Cmax in CD1 mouse at 8.366 mg/kg administered via oral gavage by LC-MS/MS method. Type of data set: ADME, organism-based. More on the design: dose 8.366 mg/kg, route oral. Conditions: in vivo. In a few lines: as §1
Data set [24] is described as follows: AUC (0 to t) in CD1 mouse at 8.366 mg/kg administered via oral gavage by LC-MS/MS method. Format: ADME, organism-based. Conditions: in vivo. In a few lines: as §1
Data set [25] can be described thus: Oral bioavailability in CD1 mouse at 8.366 mg/kg administered via gavage by LC-MS/MS method. Conditions: in vivo. Type of data set: ADME, organism-based. In a few lines:
as §2

Data set [26] can be described thus: Tmax in CD1 mouse at 8.366 mg/kg administered via oral gavage by LC-MS/MS method. Type of data set: ADME, organism-based. Conditions: in vivo. In a few lines: as §2

What is called half-life is how long it takes for the measured level to halve. High values mean slow decline, low ones rapid decline. The IC50 is the concentration at which inhibition is half-maximal. Read a high IC50 as weaker potency in that assay. By AUC(0-t) is commonly meant the area under the concentration-time curve up to a stated or last time point. Higher therefore signals high exposure. A word on the Tmax: it is the time from dosing to the highest level. By Vd is commonly meant the apparent volume that relates the amount in the body to the concentration in plasma or blood. Higher therefore signals wide distribution into tissue. By clearance is commonly meant the rate of elimination divided by the concentration. Lower therefore signals inefficient removal. Broadly, the ED50 is the dose that gives a 50% effect, or the effect in half of the subjects. Low readings indicate an effect at a small dose, high ones a need for a large dose. For orientation: Cmax means the maximum level reached in the sampled fluid or tissue. Broadly, the AUC(0-inf) is total exposure, with the tail of the curve extrapolated. High values mean more exposure, low ones less exposure. For orientation: solubility (thermodynamic) means solubility found after equilibrating the solid with the medium.

≈ marks a conversion by molar mass, not a printed value. Some results are limits rather than exact numbers.

Chain of serum albumin (P02768 whole entry): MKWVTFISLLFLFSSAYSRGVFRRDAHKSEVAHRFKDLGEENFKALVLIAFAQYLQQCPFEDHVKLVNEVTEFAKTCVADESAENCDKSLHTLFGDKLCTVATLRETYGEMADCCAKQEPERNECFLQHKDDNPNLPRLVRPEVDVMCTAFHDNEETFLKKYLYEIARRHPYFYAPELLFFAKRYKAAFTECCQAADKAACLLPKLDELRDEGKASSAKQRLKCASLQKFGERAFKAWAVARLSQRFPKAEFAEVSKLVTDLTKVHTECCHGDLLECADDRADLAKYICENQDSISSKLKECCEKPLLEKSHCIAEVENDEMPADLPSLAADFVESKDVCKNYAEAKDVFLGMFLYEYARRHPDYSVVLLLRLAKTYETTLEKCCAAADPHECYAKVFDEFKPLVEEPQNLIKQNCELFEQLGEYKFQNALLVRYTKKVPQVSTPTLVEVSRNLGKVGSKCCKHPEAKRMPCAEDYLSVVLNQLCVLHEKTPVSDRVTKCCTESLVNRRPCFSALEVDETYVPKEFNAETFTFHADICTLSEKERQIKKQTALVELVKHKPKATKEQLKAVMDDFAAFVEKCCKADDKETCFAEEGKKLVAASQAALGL

In data set [1], `Cc1[nH]c(CO)c(-c2ccc(-c3ccc(OC(F)(F)F)cc3)nc2)c(=O)c1Cl` gave a half-life of 7.4 h. The same molecule yielded a half-maximal inhibitory concentration (IC50) with Plasmodium falciparum of 0.034 µM. This molecule returned an AUC(0-t) in data set [2] of 110 µg·h/mL. Besides, the Tmax in data set [3] amounted to 1 h. Further, the Vd in [4] was 1.11 L/kg. Besides, in data set [5], the clearance was determined as 0.106 L/h/kg. The same molecule had an ED50 in the data set with Plasmodium yoelii of 0.4 mg/kg. The highest level in [6] (Cmax) was 8.54 µg/mL. For the same molecule, the fraction unbound on serum albumin is 0.05. Besides, the bioavailability in data set [7] is 133%. The same molecule registered an AUC(0-inf) in [8] of 111 µg·h/mL.

In the case of `Cc1[nH]c(C)c(-c2ccc(-c3ccc(C(F)(F)F)cc3F)nc2)c(=O)c1Cl`, the half-life in [9] is 33.8 h. Also, the thermodynamic solubility at 24 h in data set [10] was 1.33 µg/mL (≈ 3.35 µM); in [13], under 1 µg/mL. Moreover, the peak level in data set [11] (Cmax) was 6.38 µg/mL. Also, the IC50 in the data set with Plasmodium falciparum stood at 0.01 µM. In data set [12], this molecule showed an AUC(0-inf) of 226 µg·h/mL. Moreover, in the data set on Plasmodium yoelii, the ED50 came out at 0.08 mg/kg. In addition, in data set [14], the bioavailability amounted to 30%. This molecule also yielded an AUC(0-t) in [15] of 204 µg·h/mL. Also, the Vd in data set [16] is 0.75 L/kg. Besides, at serum albumin, the fraction unbound was 0.05. Besides, in [17], the clearance worked out at 0.0156 L/h/kg. Besides, the Tmax in [18] came out at 10 h.

Take `Cc1[nH]c(C)c(-c2ccc(-c3ccc(C(F)(F)F)cc3Cl)nc2)c(=O)c1Cl`: the half-life in data set [19] was 12.8 h. The molecule also came in with an IC50 with Plasmodium falciparum of 0.002 µM. In data set [20], this molecule came in with a clearance of 0.0666 L/h/kg. The distribution volume (Vd) in data set [21] is 1.24 L/kg. Besides, the ED50 in the data set on Plasmodium yoelii stood at 0.33 mg/kg. Besides, the total exposure AUC(0-inf) in data set [22] is 37.5 µg·h/mL. In data set [23], this molecule had a Cmax of 1.69 µg/mL. The fraction unbound on serum albumin is 0.05. Moreover, the AUC(0-t) in data set [24] turned out to be 37.4 µg·h/mL. In addition, the bioavailability in data set [25] amounted to 30%. Moreover, the Tmax in data set [26] turned out to be 10 h.

Values taken from ChEMBL document CHEMBL4043297, “Synthesis and Structure-Activity Relationships of the Novel Antimalarials 5-Pyridinyl-4(1 H)-Pyridones” (J Med Chem, 2018).
